In ChEMBL document CHEMBL2331484, “Synthesis and biological evaluation of scopoletin derivatives” (Bioorg Med Chem, 2013):
Each block holds one compound with its values, some of them ahead of it. Calls of active or inactive are those of the source. No cut-off for these calls is given here.

Columns and labels:
HUVEC [1] = assay: Antiproliferative activity against HUVEC assessed as growth inhibition rate at 10 uM after 24 hrs by MTT assay; assay type: functional; details: Homo sapiens, read-out: GI
In short: (§1)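 HUVECs (passages 3–5, primary cord isolates) seeded at 1 × 10⁴ cells/well. Medium replaced with M199 containing 1% FBS plus compound. Viability read by MTT after 24 h. Percent inhibition was calculated from A570 minus A630 of treated versus control wells, and IC50 determined. Triplicate experiments, means ± SEM.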

HUVEC [2] = assay: Antiproliferative activity against HUVEC assessed as growth inhibition rate at 100 uM after 24 hrs by MTT assay; assay type: functional; details: Homo sapiens, read-out: GI; in short: as §1
HUVEC [3] = assay: Antiproliferative activity against HUVEC assessed as growth inhibition rate after 24 hrs by MTT assay; assay type: functional, cell-based; details: Homo sapiens; in short: as §1
PANC-1 [4] = assay: Inhibition of MMP-2 protein expression in human PANC1 cells at 10 to 50 umol/L after 24 hrs by SDS-PAGE analysis; assay type: functional, cell-based
In short: (§2)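 Gelatin zymography of culture medium from equal numbers of PANC-1 cells exposed to compound for 24 h. Samples run non-reduced and unboiled on 10% polyacrylamide with 1 mg/mL gelatin. Gel washed in 2.5% Triton X-100 buffer, digested 14 h at 37 °C in Tris–HCl/CaCl2/ZnCl2 buffer pH 7.6, then Coomassie-stained. Clear bands imaged.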

HCT-116 = assay: Cytotoxicity against human HCT116 cells after 24 hrs by MTT assay; assay type: functional, cell-based; details: HCT-116, 24 h
A549 = assay: Cytotoxicity against human A549 cells after 24 hrs by MTT assay; assay type: functional, cell-based; details: A549, 24 h
HUVEC [5] = assay: Effect on total src level in VEGF-stimulated HUVEC pretreated at 10 to 50 umol/L for 30 mins before VEGF addition by Western blot analysis; assay type: functional, cell-based; details: Homo sapiens
HUVEC [6] = assay: Antiangiogenic activity against HUVEC assessed as inhibition of VEGF-induced branching and network formation at 25 umol/L after 5 hrs by microscopy; assay type: functional, cell-based; details: Homo sapiens
In short: (§3)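 Matrigel-coated wells gelled 37 °C 30 min. DMSO or compound (final 25 µmol/L) added for 30 min before plating. After 5 h, enclosed complete tubes counted in five random fields by microscopy. Triplicate experiments, means ± SEM.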

[7] = target: MAP kinase p38 (Homo sapiens) (UniProt O15264+Q15759+Q16539+P53778); assay: Inhibition of VEGF receptor signaling in VEGF-stimulated HUVEC assessed a effect on p38 MAPK phosphorylation pretreated at 10 to 50 umol/L for 30 mins before VEGF addition by Western blot analysis; assay type: protein assay
[8] = Inhibition of VEGF receptor signaling in VEGF-stimulated HUVEC assessed a effect on src phosphorylation pretreated at 10 to 50 umol/L for 30 mins before VEGF addition by Western blot analysis; assay type: cell-based; details: Homo sapiens
BXPC-3 = assay: Cytotoxicity against human BxPC3 cells after 24 hrs by MTT assay; assay type: functional, cell-based; details: BXPC-3, 24 h
Gallus gallus [9] = organism: Gallus gallus; assay: Antiangiogenic activity in chicken embryo chorioallantoic membrane model assessed as inhibition of new blood vessel formation at 5 nmol/egg after 48 hrs by microscopy; assay type: functional, tissue-based
In short: (§4)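 Fertilized chicken eggs incubated seven days at 37.5 °C, ~55% humidity, and the air sac membrane was detached. Sterile 5 × 5 mm filter paper soaked with DMSO or compound (5 and 10 nmol/egg) was air-dried and placed on the CAM. Eggs were sealed and reincubated. Fat emulsion (20%) was injected into the CAM and vessels photographed. Three independent experiments.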

HepG2 = assay: Cytotoxicity against human HepG2 cells after 24 hrs by MTT assay; assay type: functional, cell-based; details: HepG2, 24 h
HuT78 = assay: Cytotoxicity against human HUT78 cells after 24 hrs by MTT assay; assay type: functional, cell-based; details: HuT78, 24 h
HUVEC [10] = assay: Antiangiogenic activity against HUVEC assessed as inhibition of VEGF-induced migration at 25 umol/L after 20 hrs by microscopy; details: Homo sapiens
MDA-MB-435 = assay: Cytotoxicity against human MDA-MB-435 cells after 24 hrs by MTT assay; assay type: functional, cell-based; details: MDA-MB-435, 24 h
[11] = Inhibition of VEGF receptor signaling in HUVEC assessed a inhibition of VEGF-induced ERK1/2 phosphorylation pretreated at 10 to 50 umol/L for 30 mins before VEGF addition by Western blot analysis; assay type: cell-based; details: Homo sapiens
PANC-1 [12] = assay: Cytotoxicity against human PANC1 cells after 24 hrs by MTT assay; assay type: functional, cell-based; details: PANC-1, 24 h
HUVEC [13] = assay: Antiangiogenic activity against HUVEC assessed as inhibition of VEGF-induced tube formation at 25 umol/L after 5 hrs by microscopy; assay type: functional, cell-based; details: Homo sapiens; in short: as §3
HUVEC [14] = assay: Effect on total ERK1/2 level in VEGF-stimulated HUVEC pretreated at 10 to 50 umol/L for 30 mins before VEGF addition by Western blot analysis; assay type: functional, cell-based; details: Homo sapiens
K562 = assay: Cytotoxicity against human K562 cells after 24 hrs by MTT assay; assay type: functional, cell-based; details: K562, 24 h
HUVEC [15] = assay: Effect on total akt level in VEGF-stimulated HUVEC pretreated at 10 to 50 umol/L for 30 mins before VEGF addition by Western blot analysis; assay type: functional, cell-based; details: Homo sapiens
PBMC = assay: Cytotoxicity against human PBMC after 24 hrs by MTT assay; assay type: cell-based
HUVEC [16] = assay: Effect on total p38 MAPK level in VEGF-stimulated HUVEC pretreated at 10 to 50 umol/L for 30 mins before VEGF addition by Western blot analysis; assay type: functional, cell-based; details: Homo sapiens
HL-60 = assay: Cytotoxicity against human HL60 cells after 24 hrs by MTT assay; assay type: functional, cell-based; details: HL-60, 24 h
PANC-1 [17] = assay: Inhibition of MMP-9 protein expression in human PANC1 cells at 10 to 50 umol/L after 24 hrs by SDS-PAGE analysis; assay type: functional, cell-based; in short: as §2
MKN-45 = assay: Cytotoxicity against human MKN45 cells after 24 hrs by MTT assay; assay type: functional, cell-based; details: MKN-45, 24 h
MDA-MB-231 = assay: Cytotoxicity against human MDA-MB-231 cells after 24 hrs by MTT assay; assay type: functional, cell-based; details: MDA-MB-231, 24 h
Gallus gallus [18] = organism: Gallus gallus; assay: Antiangiogenic activity in chicken embryo chorioallantoic membrane model assessed as inhibition of new blood vessel formation at 10 nmol/egg after 48 hrs by microscopy; assay type: functional, tissue-based; in short: as §4
[19] = Cytotoxicity against human SHG44 cells after 24 hrs by MTT assay; assay type: functional, cell-based; details: SHG-44, 24 h
A-431 = assay: Cytotoxicity against human A431 cells after 24 hrs by MTT assay; assay type: functional, cell-based; details: A-431, 24 h
[20] = Inhibition of VEGF receptor signaling in HUVEC assessed a inhibition of VEGF-induced Akt phosphorylation pretreated at 10 to 50 umol/L for 30 mins before VEGF addition by Western blot analysis; assay type: cell-based; details: Homo sapiens

Compound: COc1cc2ccc(=O)oc2cc1OCCN1CCOCC1
- inhibition of growth at 10 µM (HUVEC [1]): 0%
- inhibition of growth at 100 µM (HUVEC [2]): 1.9%

Compound: COc1cc2ccc(=O)oc2cc1OCCCl
- inhibition of growth at 10 µM (HUVEC [1]): 0.3%
- inhibition of growth at 100 µM (HUVEC [2]): 3.3%

- inhibition [7]: inactive
Compound: COc1cc2ccc(=O)oc2cc1OCC(O)CN1CCCCC1 (configuration not stated)
- IC50 (HUVEC [3]): 24.2 µM
- inhibition of growth at 10 µM (HUVEC [1]): 31.4%
- inhibition (PANC-1 [4]): Active
- IC50 (HCT-116): 26.1 µM
- IC50 (A549): 42.7 µM
- Activity (HUVEC [5]): inactive
- inhibition (HUVEC [6]): Active
- inhibition [8]: inactive
- IC50 (BXPC-3): 35 µM
- inhibition (Gallus gallus [9]): Active
- IC50 (HepG2): 83.9 µM
- IC50 (HuT78): 46.6 µM
- inhibition (HUVEC [10]): Active
- IC50 (MDA-MB-435): 63 µM
- inhibition [11]: Active
- IC50 (PANC-1 [12]): > 100 µM
- inhibition (HUVEC [13]): Active
- Activity (HUVEC [14]): inactive
- IC50 (K562): 43.7 µM
- Activity (HUVEC [15]): inactive
- IC50 (PBMC): > 100 µM
- Activity (HUVEC [16]): inactive
- IC50 (HL-60): 30.2 µM
- inhibition (PANC-1 [17]): Active
- IC50 (MKN-45): 78.9 µM
- IC50 (MDA-MB-231): 51.6 µM
- inhibition (Gallus gallus [18]): Active
- inhibition of growth at 100 µM (HUVEC [2]): 80.7%
- IC50 [19]: 42.8 µM
- IC50 (A-431): 93.9 µM
- inhibition [20]: Active

Compound: COc1ccc(C(=O)COc2cc3oc(=O)ccc3cc2OC)cc1
- IC50 (HUVEC [3]): 37.5 µM
- inhibition of growth at 10 µM (HUVEC [1]): 7.6%
- inhibition of growth at 100 µM (HUVEC [2]): 85.6%

Compound: COc1cc2ccc(=O)oc2cc1OCC(O)CNC(C)C (configuration not stated)
- inhibition of growth at 10 µM (HUVEC [1]): 0.1%
- inhibition of growth at 100 µM (HUVEC [2]): 6.3%

Compound: CCN(CC)CC(O)COc1cc2oc(=O)ccc2cc1OC (configuration not stated)
- inhibition of growth at 10 µM (HUVEC [1]): 0.5%
- inhibition of growth at 100 µM (HUVEC [2]): 0.3%

Compound: COc1cc2ccc(=O)oc2cc1OCC(=O)c1ccc(Cl)c(Cl)c1
- inhibition of growth at 10 µM (HUVEC [1]): 0%
- inhibition of growth at 100 µM (HUVEC [2]): 42.8%

Compound: COc1cc2ccc(=O)oc2cc1OCC(=O)c1ccccc1
- IC50 (HUVEC [3]): 62.4 µM
- inhibition of growth at 10 µM (HUVEC [1]): 3.4%
- inhibition of growth at 100 µM (HUVEC [2]): 83.6%

Compound: COc1cc2ccc(=O)oc2cc1OCCN1CCCCC1
- inhibition of growth at 10 µM (HUVEC [1]): 0.1%
- inhibition of growth at 100 µM (HUVEC [2]): 6.1%

Compound: COc1cc2ccc(=O)oc2cc1OCC1CO1 (configuration not stated)
- IC50 (HUVEC [3]): 5.3 µM
- inhibition of growth at 10 µM (HUVEC [1]): 62.2%
- inhibition of growth at 100 µM (HUVEC [2]): 95.5%

Compound: COc1cc2ccc(=O)oc2cc1OCCN1CCN(C)CC1
- inhibition of growth at 10 µM (HUVEC [1]): 0%
- inhibition of growth at 100 µM (HUVEC [2]): 12%

Compound: COc1cc2ccc(=O)oc2cc1OCCN1CCCC1
- inhibition of growth at 10 µM (HUVEC [1]): 1.9%
- inhibition of growth at 100 µM (HUVEC [2]): 7.9%
